In data set [1] the test system is Salmonella typhimurium. As to the kind of experiment: Antimutagenic activity against PhIP-induced Salmonella typhimurium TA98 mutagenesis preincubated at 0.5 umol/plate for 25 mins by Ames test in presence of S9 liver homogenate relative to control. Format: functional, organism-based. Conditions: Salmonella enterica subsp. enterica serovar Typhimurium, Liver S9 fraction. The method in brief: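 IP0.5 is the percent inhibition of PhIP-positive-control revertants (0.1×10^-7 mol/plate PhIP, TA98, with S9) at 0.5 µmol/plate tetrapyrrole. It was derived from dose-response data in the 25 min preincubation plate assay, with 48 h incubation at 37 °C. Three positive-control plates and six solvent-control plates per test.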
Background: The Ames test detects mutagens through reverse mutation in bacteria.

The test system of data set [2] is Salmonella typhimurium. As to the kind of experiment: Antimutagenic activity against PhIP-induced Salmonella typhimurium TA98 mutagenesis assessed as reduction in His+ revertants after 48 hrs by microscopy in presence of S9 liver homogenate. Format: functional, organism-based. Conditions: Salmonella enterica subsp. enterica serovar Typhimurium, Liver S9 fraction. The method in brief:
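Ames preincubation in TA98 with rat liver S9 mix (Aroclor 1254-induced, with NADP and glucose-6-phosphate). PhIP was 0.1×10^-7 mol/plate in DMSO; tetrapyrroles were in DMSO at 0.01–2 µmol/plate (bilirubin 0.01–0.75). Preincubation 25 min at 37 °C with shaking, then top agar on minimal glucose plates for 48 h at 37 °C. His+ revertants counted manually after microscopic lawn check. Triplicate plates, repeated independently.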

Data set [3] concerns Salmonella typhimurium. Nature of the data set: Antimutagenic activity against PhIP-induced Salmonella typhimurium TA98 mutagenesis preincubated at 0.01 to 10 umol/plate for 25 mins by Ames test in presence of S9 liver homogenate relative to control. The class given is functional, organism-based. Conditions: Salmonella enterica subsp. enterica serovar Typhimurium, Liver S9 fraction.

Data set [4] has as its system Salmonella typhimurium. As to the kind of experiment: Mutagenic activity in Salmonella typhimurium TA98 mutagenesis preincubated at 0.5 umol/plate for 25 mins by Ames test in presence of S9 liver homogenate relative to aflatoxin B1. The class given is toxicity, organism-based, Liver S9 fraction. Conditions: salmonella enterica subsp. enterica serovar typhimurium.

Calls of active or inactive are those of the source. The calls are words filed in the database; no cut-off is given here.

Regarding `C=CC1=C(C)/C(=C\c2[nH]c(Cc3[nH]c(/C=C4/NC(=O)C(C)=C4C=C)c(C)c3CCC(=O)OC)c(CCC(=O)OC)c2C)NC1=O`, the inhibition in data set [1] amounted to 68%.
`C=CC1=C(C)/C(=C/C2=NC(=C\c3[nH]c(/C=C4\NC(=O)C(C)=C4C=C)c(C)c3CCC(=O)O)/C(CCC(=O)O)=C2C)NC1=O` [BILIVERDIN]: the result in data set [2] and in data set [3] was Active. The inhibition in data set [1] turned out to be 78%. The Activity in data set [4] stood at 363%.
Regarding `CCC1=C(C)[C@H](CC2=N/C(=C\c3[nH]c(C[C@@H]4N=C(O)C(C)=C4CC)c(C)c3CCC(=O)O)C(CCC(=O)O)=C2C)N=C1O`, the result in data set [3] was Active. Moreover, the inhibition in data set [1] turned out to be 48%.
Consider `C=CC1=C(C)/C(=C/C2=NC(=C\c3[nH]c(/C=C4/NC(=O)C(C)=C4C=C)c(C)c3CCC(=O)OC)/C(CCC(=O)OC)=C2C)NC1=O`, for which the result in data set [2] and in data set [3] was Active. Also, in data set [1], the inhibition came out at 55%.
As for `CC[C@H]1[C@H](Cc2[nH]c(/C=C3\N=C(C[C@@H]4NC(=O)[C@H](CC)[C@H]4C)C(C)=C3CCC(=O)O)c(CCC(=O)O)c2C)NC(=O)[C@@H]1C`, the outcome in data set [3] was Active. Also, the inhibition in data set [1] amounted to 57%.
`C=CC1=C(C)c2cc3[nH]c(cc4nc(cc5[nH]c(cc1n2)c(C)c5CCC(=O)O)C(CCC(=O)O)=C4C)c(C)c3C=C`: the inhibition in data set [1] turned out to be 97%.
For the compound `C=CC1=C(C)/C(=C/c2[nH]c(Cc3[nH]c(/C=C4\NC(=O)C(C)=C4C=C)c(C)c3CCC(=O)NCCS(=O)(=O)O)c(CCC(=O)NCCS(=O)(=O)O)c2C)NC1=O` [BILIRUBIN DITAURATE], in data set [1], the inhibition was determined as 64%. In addition, in data set [4], the Activity was 268%.
Taken in the same sequence, the figures for `C=CC1=C(C)/C(=C/c2[nH]c(Cc3[nH]c(/C=C4\NC(=O)C(C)=C4C=C)c(C)c3CCC(=O)O)c(CCC(=O)O)c2C)NC1=O` [BILIRUBIN] were 82% and 352%.

Usually inhibition stands for how much of the control response was suppressed.

The record behind these values is ChEMBL document CHEMBL3120111, “Bilirubin and related tetrapyrroles inhibit food-borne mutagenesis: a mechanism for antigenotoxic action against a model epoxide” (J Nat Prod, 2013).
